These results are taken from ChEMBL document CHEMBL4382211, “Design, synthesis, and X-ray studies of potent HIV-1 protease inhibitors incorporating aminothiochromane and aminotetrahydronaphthalene carboxamide derivatives as the P2 ligands” (Eur J Med Chem, 2018).

A short description of series [1]: Selectivity index, ratio of CC50 for human MT4 cells to IC50 for HIV1 NL4-3. Type of series: toxicity. The conditions noted are these: read-out: Ratio CC50/IC50. A digest of the protocol: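 Antiviral IC50 measured in MT-4 human T-lymphoid cells exposed to HIV-1 NL4-3 (subtype B), with values the mean of at least two experiments. CC50 (cytotoxicity) determined in MT-4 cells, given in μM. Index calculated as CC50 divided by IC50.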

The subject of series [2] is Human immunodeficiency virus 1. Kind of series: Antiviral activity against HIV1 NL4-3 infected in human MT4 cells after 7 days by MTT assay. The format is functional, organism-based. The conditions noted are these: Human immunodeficiency virus 1, NL4-3, MT4, 168 h. Summed up: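 MT-4 human T-lymphoid cells were exposed to HIV-1 NL4-3 (subtype B). IC50 values are the mean of at least two experiments.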
In general terms: Formazan colour is commonly taken as a measure of viable cells.

In series [3] the target is Protease (Human immunodeficiency virus 1, UniProt Q9YQ12). Kind of series: Inhibition of HIV1 protease using fluorogenic substrate by continuous fluorometric assay.
Sequence of Protease (Q9YQ12 whole entry): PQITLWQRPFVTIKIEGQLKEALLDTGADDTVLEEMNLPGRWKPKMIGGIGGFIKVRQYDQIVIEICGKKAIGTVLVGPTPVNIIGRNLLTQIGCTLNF
The nature of series [4]: (§1) Cytotoxicity against human MT4 cells after 7 days by MTT assay. The format is cell-based. Particulars: MT4 cells.
Series [5] relates to MT4. The description is as §1. The format is cell-based. Particulars: mt4, 168 h.

Take `COc1ccc(S(=O)(=O)N(CC(C)C)C[C@@H](O)[C@H](Cc2ccccc2)NC(=O)c2ccc3c(c2)[C@H](NC(=O)OC(C)(C)C)CCS3(=O)=O)cc1`: the selectivity ratio in series [1] was above 210. Also, the 50% inhibitory concentration (IC50) – broadly, the concentration needed to halve the response being measured – in series [2] was 476 nM. The Ki (as a rule, a measure of affinity in units of concentration, obtained from inhibition or displacement) in series [3] came out at 0.1 nM. Moreover, the CC50 (usually the concentration at which the toxic effect on the cells reaches its halfway point) at 168 h in series [4] is above 100000 nM.
In the same order, the values of `COc1ccc(S(=O)(=O)N(CC(C)C)C[C@@H](O)[C@H](Cc2ccccc2)NC(=O)c2ccc3c(c2)[C@@H](NC(=O)OC(C)(C)C)CCS3(=O)=O)cc1` are above 2130, 47 nM, 0.008 nM and above 100000 nM.
Compound `COc1ccc(S(=O)(=O)N(CC(C)C)C[C@@H](O)[C@H](Cc2ccccc2)NC(=O)c2ccc3c(c2)[C@H](NC(=O)OC(C)(C)C)CCS3)cc1` had an IC50 in series [2] above 1000 nM. This compound had an inhibition constant Ki in series [3] of 26.7 nM.
`CC(C)(C)NC(=O)[C@@H]1C[C@@H]2CCCC[C@@H]2CN1C[C@@H](O)[C@H](Cc1ccccc1)NC(=O)[C@H](CC(N)=O)NC(=O)c1ccc2ccccc2n1`: in series [2], the IC50 came to 15 nM.
Take `COc1ccc(S(=O)(=O)N(CC(C)C)C[C@@H](O)[C@H](Cc2ccccc2)NC(=O)c2ccc3c(c2)[C@H](N)CC[C@@H]3O)cc1`: the half-inhibitory concentration (IC50) in series [2] is above 1000 nM. In series [3], this compound returned an inhibition constant (Ki) of 1.1 nM.
For `COc1ccc(S(=O)(=O)N(CC(C)C)C[C@@H](O)[C@H](Cc2ccccc2)NC(=O)c2ccc3c(c2)[C@@H](N)CC[C@H]3O)cc1` the same measures were above 1000 nM and 17 nM.
For `COc1ccc(S(=O)(=O)N(CC(C)C)C[C@@H](O)[C@H](Cc2ccccc2)NC(=O)c2ccc3c(c2)[C@@H](N)CCS3(=O)=O)cc1` the same measures were above 1000 nM and 15.8 nM.
Consider `COc1ccc(S(=O)(=O)N(CC(C)C)C[C@@H](O)[C@H](Cc2ccccc2)NC(=O)c2ccc3c(c2)[C@@H](NC(=O)OC(C)(C)C)CC[C@@H]3O)cc1`, for which the selectivity ratio in series [1] worked out at 131. The compound further returned an IC50 in series [2] of 254 nM. The compound further showed an inhibition constant Ki in series [3] of 0.14 nM. In addition, the CC50 in series [5] was found to be 33300 nM.
In series [2], `COc1ccc(S(=O)(=O)N(CC(C)C)C[C@@H](O)[C@H](Cc2ccccc2)NC(=O)c2ccc3c(c2)[C@@H](NC(=O)OC(C)(C)C)CC[C@H]3O)cc1` returned an IC50 above 1000 nM. Moreover, the Ki in series [3] came to 0.3 nM.
In the same order, the values of `COc1ccc(S(=O)(=O)N(CC(C)C)C[C@@H](O)[C@H](Cc2ccccc2)NC(=O)c2ccc3c(c2)[C@H](NC(=O)OC(C)(C)C)CC[C@@H]3O)cc1` are above 1000 nM and 1.63 nM.
For `COc1ccc(S(=O)(=O)N(CC(C)C)C[C@@H](O)[C@H](Cc2ccccc2)NC(=O)c2ccc3c(c2)[C@H](N)CCS3(=O)=O)cc1` the same measures were above 1000 nM and 18 nM.
`COc1ccc(S(=O)(=O)N(CC(C)C)C[C@@H](O)[C@H](Cc2ccccc2)NC(=O)c2ccc3c(c2)[C@@H](NC(=O)OC(C)(C)C)CCS3)cc1`: in series [2], the 50% inhibitory concentration (IC50) is above 1000 nM. This compound came in with a Ki in series [3] of 0.38 nM.
For `COc1ccc(S(=O)(=O)N(CC(C)C)C[C@@H](O)[C@H](Cc2ccccc2)NC(=O)c2ccc3c(c2)[C@@H](N)CC[C@@H]3O)cc1`, the selectivity ratio in series [1] turned out to be 151. Also, in series [2], half-maximal inhibition (IC50) required 232 nM. Moreover, the inhibition constant Ki in series [3] amounted to 0.06 nM. Moreover, half-maximal cytotoxicity in series [5] (CC50) was put at 35100 nM.
